Assay [1] has as its target T1, Ribonucleoside-diphosphate reductase subunit alpha (Mycobacterium tuberculosis, UniProt P9WH75).
T1 sequence (P9WH75 whole entry): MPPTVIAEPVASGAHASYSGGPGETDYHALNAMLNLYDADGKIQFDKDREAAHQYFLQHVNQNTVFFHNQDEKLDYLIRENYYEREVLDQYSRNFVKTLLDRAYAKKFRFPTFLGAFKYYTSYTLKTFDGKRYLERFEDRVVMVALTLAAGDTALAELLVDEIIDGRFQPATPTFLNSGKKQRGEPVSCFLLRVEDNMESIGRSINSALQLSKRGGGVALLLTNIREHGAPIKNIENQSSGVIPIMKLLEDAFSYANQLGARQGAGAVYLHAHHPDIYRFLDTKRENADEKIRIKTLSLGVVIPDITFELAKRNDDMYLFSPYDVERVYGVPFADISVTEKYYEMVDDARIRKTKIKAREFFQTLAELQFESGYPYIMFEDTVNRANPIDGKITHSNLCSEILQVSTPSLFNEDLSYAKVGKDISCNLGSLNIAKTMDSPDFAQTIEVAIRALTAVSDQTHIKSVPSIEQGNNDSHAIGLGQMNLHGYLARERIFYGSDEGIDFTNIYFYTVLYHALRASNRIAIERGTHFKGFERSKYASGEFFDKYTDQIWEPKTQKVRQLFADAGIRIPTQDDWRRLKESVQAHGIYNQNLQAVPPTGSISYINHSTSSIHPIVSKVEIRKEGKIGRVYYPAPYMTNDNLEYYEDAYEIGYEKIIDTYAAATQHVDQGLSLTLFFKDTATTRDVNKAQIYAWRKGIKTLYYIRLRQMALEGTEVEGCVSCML
In words: Displacement of Dansyl-Gly-Ser-Gly-Glu-Asp-Asp-Asp-Trp-Asp-Phe from C-terminal R1 subunit of Mycobacterium tuberculosis ribonucleotide reductase by fluorescence polarization assay. The gist of the method:
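Competitive fluorescence polarization: compounds compete with a fluorescent probe carrying the R2 C-terminal sequence for binding to M. tuberculosis R1, and dissociation constants (KD2) are derived. Compound stocks are 5–25 mM in 100% DMSO.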

The nature of assay [2]: Inhibition of Mycobacterium tuberculosis ribonucleotide reductase by [3H]CDP assay. Put shortly: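 CDP reduction is read as cpm. IC50 is the concentration giving a 50% cpm reduction, averaged from three separate experiments with standard deviation.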

Usually Kd stands for the equilibrium constant for the complex coming apart. A high value points to lower affinity. One may read the IC50 as the concentration that inhibits the measured activity by half. Read a low IC50 as higher potency.

Turning to Ac-EDDDWDF-OH, the Kd in assay [1] was found to be 8.3 µM. The compound further registered an IC50 in assay [2] of 20 µM.

In assay [1], `CC(=O)N[C@@H](CCC(=O)O)C(=O)N[C@@H](CC(=O)O)C(=O)N[C@@H](CC(=O)O)C(=O)Nc1cccc2c1N[C@@H](Cc1c[nH]c3ccccc13)C(=O)N(CC(=O)N[C@@H](Cc1ccccc1)C(=O)O)C2` came in with a dissociation constant (Kd) of 81 µM.

In assay [1], `CC(=O)N[C@@H](CCC(=O)O)C(=O)N[C@@H](CC(=O)O)C(=O)N[C@@H](CC(=O)O)C(=O)N[C@@H](CC(=O)O)C(=O)Nc1cccc2c1N[C@@H](Cc1c[nH]c3ccccc13)C(=O)N(CC(=O)N[C@@H](Cc1ccccc1)C(=O)O)C2` displayed a Kd of 27 µM. In addition, in assay [2], the IC50 was 64 µM.

`O=C(Nc1cccc2c1N[C@@H](Cc1c[nH]c3ccccc13)C(=O)N(CCO)C2)OCC1c2ccccc2-c2ccccc21` displayed a Kd in assay [1] of 26 µM. In addition, the half-maximal inhibitory concentration (IC50) in assay [2] was determined as 171 µM.

Regarding `CC(=O)N[C@@H](CC(=O)O)C(=O)Nc1cccc2c1N[C@@H](Cc1c[nH]c3ccccc13)C(=O)N(CC(=O)N[C@@H](Cc1ccccc1)C(=O)O)C2`, the dissociation constant (Kd) in assay [1] was > 150 µM.

As to `O=C(O)C[C@H](NC(=O)OCC1c2ccccc2-c2ccccc21)C(=O)Nc1cccc2c1N[C@@H](Cc1c[nH]c3ccccc13)C(=O)N(CC(=O)N[C@@H](Cc1ccccc1)C(=O)O)C2`, in assay [1], the Kd is 1.6 µM.

The compound `O=C(O)CN1Cc2cccc(NC(=O)OCC3c4ccccc4-c4ccccc43)c2N[C@@H](Cc2c[nH]c3ccccc23)C1=O` gave a Kd in assay [1] of 8.1 µM. The 50% inhibitory concentration (IC50) in assay [2] worked out at 24 µM.

These data come from ChEMBL document CHEMBL2346649, “Novel pseudopeptides incorporating a benzodiazepine-based turn mimetic--targeting Mycobacterium tuberculosis ribonucleotide reductase” (Bioorg Med Chem, 2013).
